Reference: paper PMC11808297 (RSC Advances, 2025)

Columns and labels:
[1] = Metabolic stability in mouse liver microsomes; type: in vitro ADME; details: for CLint(liver): NADPH; for Remaining (NCF = 60 min): no co-factor
Summary of the method: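 CD-1 mouse liver microsomes in 100 mM potassium phosphate buffer, preincubated 10 min at 37 °C with NADPH (1 mM final) or without co-factor. Test compound spiked to 1 μM final; testosterone positive control. Sampled at 5, 15, 30, 45, 60 min, quenched in cold acetonitrile with tolbutamide/labetalol IS, LC-MS/MS. T1/2 and CLint from first-order kinetics.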

MDA-MB-231 = test: Anti-proliferation assay; type: cell-based; details: Homo sapiens, MDA-MB-231, 48 h, read-out: IC50 against proliferation, MDA-MB-231
Summary of the method: (§1)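 Cells thawed, grown in RPMI 1640 + 10% FBS at 37 °C, 5% CO2; used in log phase. Seeded 10 000–12000 cells/well, after 4 h test compound added at working concentrations 0.16/0.8/4/20/100 μmol L−1 in complete medium. MTT (5 mg mL−1) added for 4 h, formazan dissolved in DMSO, absorbance at 570 nm.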

HEL = test: Anti-proliferation assay; type: cell-based; details: Homo sapiens, 48 h, read-out: IC50 against proliferation, HEL
Summary of the method: as §1

K562 = test: Anti-proliferation assay; type: cell-based; details: Homo sapiens, K562, 48 h, read-out: IC50 against proliferation, K562
Summary of the method: as §1

HuH7 = test: Anti-proliferation assay; type: cell-based; details: Homo sapiens, Huh-7, 48 h, read-out: IC50 against proliferation, HuH7
Summary of the method: as §1

PLC/PRF/5 = test: Anti-proliferation assay; type: cell-based; details: Homo sapiens, PLC-PRF-5, 48 h, read-out: IC50 against proliferation, PLC/PRF/5
Summary of the method: as §1

HEPG2 = test: Anti-proliferation assay; type: cell-based; details: Homo sapiens, HepG2, 48 h, read-out: IC50 against proliferation, HEPG2
Summary of the method: as §1

APN from porcine kidney = molecular target: T1, APN from porcine kidney (Sus scrofa, UniProt P15145); test: APN inhibition assay; type: biochemical
T1 sequence (P15145 1-963): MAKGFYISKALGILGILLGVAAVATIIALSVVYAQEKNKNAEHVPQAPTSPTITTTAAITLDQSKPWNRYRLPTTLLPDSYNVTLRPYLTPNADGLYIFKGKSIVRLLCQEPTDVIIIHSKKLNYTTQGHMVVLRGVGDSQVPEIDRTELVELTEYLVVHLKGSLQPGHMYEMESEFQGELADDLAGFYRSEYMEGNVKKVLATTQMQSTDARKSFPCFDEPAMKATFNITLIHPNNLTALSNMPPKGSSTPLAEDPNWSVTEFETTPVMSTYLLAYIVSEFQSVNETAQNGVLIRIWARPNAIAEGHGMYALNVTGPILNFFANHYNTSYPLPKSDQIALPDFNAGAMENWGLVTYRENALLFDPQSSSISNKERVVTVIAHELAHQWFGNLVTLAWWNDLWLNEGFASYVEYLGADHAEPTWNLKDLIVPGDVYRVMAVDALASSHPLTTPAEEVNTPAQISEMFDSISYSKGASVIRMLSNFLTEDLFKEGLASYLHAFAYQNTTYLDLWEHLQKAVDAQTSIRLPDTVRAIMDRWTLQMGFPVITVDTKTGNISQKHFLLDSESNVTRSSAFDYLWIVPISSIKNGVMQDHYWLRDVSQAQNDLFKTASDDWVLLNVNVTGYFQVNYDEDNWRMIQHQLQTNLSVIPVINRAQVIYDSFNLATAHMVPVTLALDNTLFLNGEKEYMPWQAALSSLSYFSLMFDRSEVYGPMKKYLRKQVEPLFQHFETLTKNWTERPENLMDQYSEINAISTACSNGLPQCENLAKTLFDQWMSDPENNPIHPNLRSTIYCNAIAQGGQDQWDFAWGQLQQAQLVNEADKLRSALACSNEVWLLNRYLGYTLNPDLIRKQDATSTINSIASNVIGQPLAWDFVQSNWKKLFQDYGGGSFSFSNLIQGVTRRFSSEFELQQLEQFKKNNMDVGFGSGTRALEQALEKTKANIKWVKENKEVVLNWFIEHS

[2] = system: human umbilical vein endothelial cells (HUVECs); test: HUVEC tubular structure formation assay; type: cell-based; details: 5 μM, 4 h on Matrigel
rat thoracic aorta ring = test: Rat aortic ring assay; details: 5 μM, 9 days
Summary of the method: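 Thoracic aortas from 8–10 week-old male SD rats, cleaned of fibroadipose tissue, cut into 1 mm rings, embedded between Matrigel layers. Test compound in M199 added; cultured at 37 °C, 5% CO2 for 9 days with medium plus compound renewed every three days. Micro-vessels imaged by inverted microscope at 100×.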

[3] = Stability in simulated gastric fluid; type: in vitro ADME; details: 2 μM, 37 °C, pH 1.20, up to 24 h
Summary of the method: (§2)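 Test compound at 2 μM final in simulated gastric fluid (NaCl, pepsin, HCl; pH 1.20) or simulated intestinal fluid (KH2PO4, pancreatin; pH 6.8), shaken at 37 °C, 600 rpm. At 0, 1, 2, 6, 24 h quenched with cold acetonitrile containing tolbutamide/labetalol IS, centrifuged 4 °C; remaining compound by LC/MS/MS peak area ratio analyte/IS, C18 column.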

[4] = Stability in simulated intestinal fluid; type: in vitro ADME; details: 2 μM, 37 °C, pH 6.8, up to 24 h
Summary of the method: as §2

[5] = In vivo PK study in Sprague Dawley rats; details: male, rat, plasma
Summary of the method: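 Male SD rats, 180–220 g, acclimatised one week, fasted 12 h. Single dose i.v. infusion (jugular vein cannula sampling) or oral; blood taken predose and to 24 h (i.v. from 0.083 h, oral from 0.25 h). Plasma by centrifugation, stored −20 °C, LC-MS/MS quantitation.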

[6] = mouse liver microsomes, 1 μM, 60 min

SMILES: C[C@]12CC[C@H]3[C@@H](CCC4=CC(=O)CC[C@@]43C)[C@@H]1CC[C@@H]2O [Testosterone, reference compound]
- CLint(liver) ([1]; mouse liver microsomes, 1 μM): 998.5 mL/min/kg
- Remaining (NCF = 60 min) [1, 6]: 91.0%

SMILES: CC(C)C[C@H](NC(=O)[C@@H](O)[C@H](N)Cc1ccccc1)C(=O)O [Bestatin, reference compound]
- IC50 (MDA-MB-231): > 100 µM
- IC50 (HEL): > 100 µM
- IC50 (K562): > 100 µM
- IC50 (HuH7): > 100 µM
- IC50 (PLC/PRF/5): > 100 µM
- IC50 (HEPG2): > 100 µM

SMILES: CC(C)C[C@H](NC(=O)NCc1cn(-c2ccccc2C(=O)OCn2cc(F)c(=O)[nH]c2=O)nn1)C(=O)NO [Compound 3, (5-fluoro-2,4-dioxo-3,4-dihydropyrimidin-1(2H)-yl)methyl (S)-2-(4-((3-(1-(hydroxyamino)-4-methyl-1-oxopentan-2-yl)ureido)methyl)-1H-1,2,3-triazol-1-yl)benzoate]
- IC50 (APN from porcine kidney): 0.5 ± 0.29 µM
- APN inhibitory activity, fold more potent than bestatin (APN from porcine kidney; vs positive control bestatin): over 8 fold
- IC50 (MDA-MB-231): > 100 µM
- IC50 (HEL): 47.2 ± 19.3 µM
- IC50 (K562): 25.6 ± 12.3 µM
- IC50 (HuH7): > 100 µM
- IC50 (PLC/PRF/5): > 100 µM
- IC50 (HEPG2): > 100 µM
- Effect on HUVEC capillary tube formation [2]: could inhibit the capillary tube formation
- Effect on micro-vessel growth of rat aortic ring (rat thoracic aorta ring): could prevent the micro-vessel growth
- Stability in simulated gastric fluid [3]: very stable
- Stability in simulated intestinal fluid [4]: slowly cleaved
- half-life at 1 μM ([1]; CD-1, mouse, liver microsomes): 94.9 min
- microsomal CLint at 1 μM ([1]; CD-1, mouse, liver microsomes): 14.6 µL/min/mg
- CLint(liver) ([1]; mouse liver microsomes, 1 μM): 57.8 mL/min/kg
- Remaining (NCF = 60 min) [1, 6]: 80.1%
- Remaining (T = 60 min) ([1]; mouse liver microsomes, 1 μM, with NADPH, 60 min): 69.4%
- Tmax ([5]; iv, 10 mg/kg): 5 min
- clearance ([5]; iv, 10 mg/kg): 12.3 mL/min/kg
- half-life ([5]; iv, 10 mg/kg): 52 ± 23.2 min
- AUC(0-inf) ([5]; po, 50 mg/kg): 510 ± 99.3 ng·h/mL
- AUC(0-t) ([5]; po, 50 mg/kg): 484 ± 119 ng·h/mL
- Cmax ([5]; po, 50 mg/kg): 337 ± 158 ng/mL
- Tmax ([5]; po, 50 mg/kg): 25 ± 8.64 min
- half-life ([5]; po, 50 mg/kg): 266 ± 246 min
